Test results from ChEMBL document CHEMBL1122978, “Structure-activity relationship of estrogens: receptor affinity and estrogen antagonist activity of certain (E)- and (Z)-1,2,3-triaryl-2-propen-1-ones” (J Med Chem, 1985).
Values joined by “and” are separate entries in the source; they are usually repeats but may differ in a detail not shown here. Equal values may be shown once.

How the values were obtained:
[1] = test system: Estrogen receptor (Mus musculus); assay: Relative binding affinity calculated as the ratio of molar concentration of E2 and the triarylpropenones (TAP's) required to decrease [3H]E2 binding by 50%.
[2] = molecular target: T1, Estrogen receptor (Mus musculus) (UniProt O08537+P19785); assay: In vivo anti-uterotrophic activity in mice following 1 ug estradiol i.p.; type: functional, organism-based; details: in the assay text read “s.c.” for “i.p.”
T1 sequence (O08537 whole entry, looked up): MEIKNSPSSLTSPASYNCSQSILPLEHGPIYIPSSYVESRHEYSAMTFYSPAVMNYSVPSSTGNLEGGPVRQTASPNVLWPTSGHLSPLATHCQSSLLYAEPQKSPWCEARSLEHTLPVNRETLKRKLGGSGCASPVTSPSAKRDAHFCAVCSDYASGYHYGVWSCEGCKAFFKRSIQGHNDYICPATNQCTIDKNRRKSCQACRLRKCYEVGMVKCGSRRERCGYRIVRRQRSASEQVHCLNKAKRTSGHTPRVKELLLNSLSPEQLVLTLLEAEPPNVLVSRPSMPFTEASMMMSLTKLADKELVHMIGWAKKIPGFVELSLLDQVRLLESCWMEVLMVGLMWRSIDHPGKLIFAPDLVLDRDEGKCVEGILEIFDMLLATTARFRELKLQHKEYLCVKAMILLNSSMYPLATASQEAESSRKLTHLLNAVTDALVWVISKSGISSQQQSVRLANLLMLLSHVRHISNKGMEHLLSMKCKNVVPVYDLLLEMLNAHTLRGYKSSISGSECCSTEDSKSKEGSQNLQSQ
T1 sequence (P19785 whole entry, looked up): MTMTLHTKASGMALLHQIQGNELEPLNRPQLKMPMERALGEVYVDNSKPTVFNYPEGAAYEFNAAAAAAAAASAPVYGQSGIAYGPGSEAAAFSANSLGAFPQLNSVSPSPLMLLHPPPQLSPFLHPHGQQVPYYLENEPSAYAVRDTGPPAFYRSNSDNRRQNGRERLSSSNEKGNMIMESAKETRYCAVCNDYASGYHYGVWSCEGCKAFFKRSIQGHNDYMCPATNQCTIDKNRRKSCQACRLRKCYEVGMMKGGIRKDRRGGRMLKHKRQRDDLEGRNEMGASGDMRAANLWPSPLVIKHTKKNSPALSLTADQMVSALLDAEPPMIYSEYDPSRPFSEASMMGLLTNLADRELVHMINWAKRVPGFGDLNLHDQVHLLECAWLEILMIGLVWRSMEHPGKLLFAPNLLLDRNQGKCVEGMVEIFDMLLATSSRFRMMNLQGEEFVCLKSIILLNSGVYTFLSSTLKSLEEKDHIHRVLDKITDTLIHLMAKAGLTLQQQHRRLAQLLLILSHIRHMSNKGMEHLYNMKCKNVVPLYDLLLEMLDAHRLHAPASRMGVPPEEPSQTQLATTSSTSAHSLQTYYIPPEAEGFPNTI
How it was run: (§1)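 Antiuterotrophic test in immature female Swiss mice, 21-23 days old, 8-12 g. Each animal received 100 μg compound s.c. in propylene glycol-0.9% saline (1:1) daily for 3 days, with 1 μg E2 given at a separate site. Controls got E2 plus vehicle. Uterine weights were taken 24 h after the last dose. Activity computed as 100 × (W_ET − W_C)/(W_E − W_C).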

[3] = molecular target: T1, Estrogen receptor (Mus musculus); assay: Percentage inhibition of uterotrophic effects of estradiol in vivo following 100 ug i.p.; type: functional, organism-based; details: in the assay text read “s.c.” for “i.p.”
How it was run: as §1

[4] = molecular target: T1, Estrogen receptor (Mus musculus)
[5] = molecular target: T2, Estrogen receptor (Rattus norvegicus) (UniProt P06211+Q62986); assay: Uterotrophic activity as uterine weight gain without E2 in rats; type: functional, tissue-based; details: Uterus
How it was run: (§2)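 Immature female Charles Foster rats, 21-23 days old, 25-40 g, were dosed s.c. at 0.5-1000 μg/rat in propylene glycol-0.9% saline (1:1) for 3 consecutive days. Rats were given the compound either alone or with 1 μg E2 at another site. Uterine weight was measured 24 h after the last injection and reported as mean ± SD of at least six animals.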

[6] = molecular target: T2, Estrogen receptor (Rattus norvegicus); assay: Uterotrophic activity as uterine weight gain in rats with concomitant E2 treatment; type: functional, tissue-based; details: Uterus
How it was run: as §2

[7] = molecular target: T1, Estrogen receptor (Mus musculus); assay: Uterotrophic activity as uterine weight gain in immature mice without E2 (number of animals); type: functional, tissue-based; details: Uterus
How it was run: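 Uterotrophic test in immature female Swiss mice, 21-23 days old, 8-12 g. Dosing was 100 μg/animal s.c. in propylene glycol-0.9% saline (1:1) on three consecutive days, and controls got vehicle alone. Uteri were weighed at autopsy 24 h after the last injection. Group sizes are given per compound.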

| RBA [1] | Uterine weight [2] [mg] | inhibition [3] [%] | Uterine weight [4] | Uterine weight [5] | Uterine weight [6] | Uterine weight [7] [mg] | SMILES |
| --- | --- | --- | --- | --- | --- | --- | --- |
| < 0.001 | 15.3 | 52 | 4.6 mg | – | – | – | COc1ccc(/C=C(\C(=O)c2ccccc2)c2ccccc2)cc1 |
| < 0.001 | 15.3 | 52 | 3.5 mg | – | – | – | COc1ccc(/C(=C/c2ccccc2)C(=O)c2ccccc2)cc1 |
| 0.42 | 17.3 | 42 | 5.9 mg | – | – | – | CC(=O)Oc1ccc(/C=C(/C(=O)c2ccccc2)c2ccccc2)cc1 |
| 0.09 | 17.3 | 42 | 4.3 mg | – | – | – | COc1ccc(/C=C(/C(=O)c2ccccc2)c2ccccc2)cc1 |
| < 0.001 | 16 | 48 | 4.8 mg | – | – | – | COc1ccc(C(=O)/C(=C\c2ccccc2)c2ccccc2)cc1 |
| 0.55 | – | 69 | 4.4 mg and 12 mg | 20.5 mg [middle of 5 runs] | 53.6 mg [middle of 5 runs] | – | O=C(/C(=C/c1ccc(O)cc1)c1ccc(O)cc1)c1ccc(O)cc1 |
| 0.4 | 22.3 | 16 | 3.4 mg | – | – | – | O=C(/C(=C\c1ccc(O)cc1)c1ccccc1)c1ccc(O)cc1 |
| 2.02 | 18.5 | 36 | – | – | – | 9.7 | O=C(/C(=C/c1ccccc1)c1ccccc1)c1ccc(O)cc1 |
| 1.02 | 14 | 58 | 14 mg | – | – | – | CC(=O)Oc1ccc(/C=C(/C(=O)c2ccc(OC(C)=O)cc2)c2ccccc2)cc1 |
| < 0.001 | 20.2 | 27 | 5 mg | – | – | – | COc1ccc(C(=O)/C(=C/c2ccccc2)c2ccccc2)cc1 |
| < 0.001 | 13.6 | 60 | 3.2 mg | – | – | – | O=C(/C(=C\c1ccccc1)c1ccccc1)c1ccc(O)cc1 |
| 0.28 | 21.5 | 20 | 4.2 mg | – | – | – | CC(=O)Oc1ccc(/C(=C\c2ccccc2)C(=O)c2ccccc2)cc1 |
| 0.025 | – | – | – | – | – | – | O=C(/C(=C/c1ccccc1)c1ccccc1)c1ccc(OCCN2CCCC2)cc1 |
| 4.75 | 14.7 | 55 | 4.1 mg | – | – | – | O=C(/C(=C\c1ccccc1)c1ccc(O)cc1)c1ccc(O)cc1 |
| 0.48 | 16.5 | 47 | 5.6 mg | – | – | – | O=C(/C(=C\c1ccc(O)cc1)c1ccc(O)cc1)c1ccccc1 |
| 0.22 | 14 | 58 | 5 mg | – | – | – | O=C(/C(=C/c1ccc(O)cc1)c1ccccc1)c1ccccc1 |
| 0.37 | 21.9 | 18 | 6.8 mg | – | – | – | O=C(/C(=C/c1ccccc1)c1ccc(O)cc1)c1ccc(O)cc1 |
| 0.24 | 17.8 | 39 | 4.5 mg | – | – | – | CC(=O)Oc1ccc(/C(=C/c2ccccc2)C(=O)c2ccccc2)cc1 |
| 0.02 | 18.5 | 36 | 4.7 mg | – | – | – | COc1ccc(/C(=C\c2ccccc2)C(=O)c2ccccc2)cc1 |
| < 0.001 | 15.3 | 51 | 3 mg | – | – | – | O=C(/C(=C\c1ccccc1)c1ccccc1)c1ccccc1 |
| 0.012 | 15.4 | 51 | 4.4 mg | – | – | – | O=C(/C(=C/c1ccccc1)c1ccccc1)c1ccccc1 |
| 0.57 | 16.9 | 44 | 5.5 mg | – | – | – | O=C(/C(=C/c1ccc(O)cc1)c1ccc(O)cc1)c1ccccc1 |
| 0.28 | 18.4 | 36 | 2.9 mg | – | – | – | O=C(/C(=C/c1ccccc1)c1ccc(O)cc1)c1ccccc1 |
| 0.002 | – | – | – | – | – | – | O=C(/C(=C\c1ccccc1)c1ccccc1)c1ccc(OCCN2CCCC2)cc1 |
